{"data": "Measurements gathered from unrelated publications", "organism": "Escherichia coli", "note": "Protocols differ between the studies behind these lines."}
{"Structure (SMILES)": "Cc1c(NC(=O)CC2=NC(=O)CS2)c(=O)n(-c2ccccc2)n1C", "assay": "microbial killing, broth dilution", "endpoint": "MBC", "result": "0.5 µg/mL"}
{"Structure (SMILES)": "O=C1C=C(OCc2cn(-c3ccccc3)nn2)C(=O)c2ccccc21", "assay": "microbial growth, broth dilution", "test system": "ATCC25922", "endpoint": "IC50", "result": "99.5 µg/mL"}
{"Structure (SMILES)": "CC(C)c1cccc(=O)c(O)c1", "assay": "microbial growth, broth dilution", "test system": "ATCC35218", "endpoint": "MIC80", "result": "44.4 µM"}
{"Structure (SMILES)": "Cc1ccc(C(C)C)cc1OCc1cn(-c2ccc(C(=O)O)cc2)nn1", "assay": "microbial growth, broth dilution", "test system": "ATCC25922", "endpoint": "IC50", "result": "15.3 µg/mL"}
{"Structure (SMILES)": "CCCc1ccsc1-c1ccc(O)c(O)c1", "assay": "microbial growth", "test system": "AS19", "setting": "10 h", "endpoint": "IC50", "result": "15.4 µM"}
{"Structure (SMILES)": "N=C(N)c1ccccc1OCCCCCOc1ccccc1C(=N)N", "assay": "microbial growth", "test system": "BW25113", "endpoint": "MIC", "result": "> 200 µg/mL"}
{"Structure (SMILES)": "COc1c(C)c(OS(=O)(=O)c2ccc3ccccc3c2)c(C)c(O)c1C(=O)/C=C/c1ccccc1", "assay": "microbial killing, broth dilution", "test system": "ATCC25922", "endpoint": "MBC", "result": "> 5000 µg/mL"}
{"Structure (SMILES)": "O=[N+]([O-])c1ccc(-n2cc(COc3cccc4cccnc34)nn2)cc1", "assay": "microbial growth, broth dilution", "test system": "ATCC25922", "endpoint": "IC50", "result": "664 µg/mL"}
{"Structure (SMILES)": "CC(C)Oc1c(NC(=O)c2ccc(NC(=O)[C@H](CC(N)=O)NC(=O)c3cccc(NC(=O)c4ccc(C#N)cc4)c3)cc2)ccc(C(=O)Nc2ccc(C(=O)O)cc2)c1O", "assay": "microbial growth", "test system": "DSM1116", "endpoint": "MIC", "result": "> 64 µg/mL"}
{"Structure (SMILES)": "Cc1ccc(C(C)C)cc1OCc1cn(-c2ccc(Cl)cc2)nn1", "assay": "microbial growth, broth dilution", "test system": "ATCC25922", "endpoint": "IC50", "result": "655 µg/mL"}
{"Structure (SMILES)": "CC1(C)SC2C(NC(=O)C(NC(=O)C3=C(O)C(Cc4ccsc4)NC3=O)c3ccccc3)C(=O)N2C1C(=O)O (stereo not shown)", "assay": "microbial growth, well diffusion", "test system": "BW25113", "setting": "200 µM", "endpoint": "inhibition zone", "result": "10 mm"}
{"Structure (SMILES)": "COc1cc(C=CC(=O)CC(c2ccc([N+](=O)[O-])cc2)n2ccnc2)ccc1O (stereo not shown)", "assay": "microbial growth, disc diffusion", "test system": "ATCC25922", "setting": "500 µg/mL", "endpoint": "inhibition zone", "result": "10.3 mm"}
{"Structure (SMILES)": "Cc1ccc(-n2cc(COC3=CC(=O)c4ccccc4C3=O)nn2)cc1", "assay": "microbial growth, broth dilution", "test system": "ATCC25922", "endpoint": "IC50", "result": "224 µg/mL"}
{"Structure (SMILES)": "C[C@H]1COc2c(N3CCN(C)CC3)c(F)cc3c(=O)c(C(=O)O)cn1c23", "assay": "microbial growth", "test system": "ATCC25922", "endpoint": "MIC", "result": "0.04 µg/mL"}
{"Structure (SMILES)": "COc1c(C)c(OCc2ccccc2)c(C)c(O)c1C(=O)/C=C/c1ccccc1", "assay": "microbial killing, broth dilution", "test system": "ATCC25922", "endpoint": "MBC", "result": "> 5000 µg/mL"}
{"Structure (SMILES)": "Cc1ccc2nc(-c3ccc([N+](=O)[O-])cc3)[nH]c2c1", "assay": "microbial growth, broth dilution", "test system": "ATCC25922", "endpoint": "MIC", "result": "64 µg/mL"}
{"Structure (SMILES)": "CC[C@H](C)[C@H](NC(=O)OCC1c2ccccc2-c2ccccc21)C(=O)Sc1cccccc1=O", "assay": "microbial growth, broth dilution", "test system": "ATCC35218", "endpoint": "MIC80", "result": "> 100 µM"}
{"Structure (SMILES)": "COc1c(N2C[C@@H]3CCCN[C@@H]3C2)c(F)cc2c(=O)c(C(=O)O)cn(C3CC3)c12", "assay": "microbial growth", "test system": "ATCC35218", "endpoint": "MIC90", "result": "0.06 µg/mL"}
{"Structure (SMILES)": "Cc1ccc2nc(-c3ccc([N+](=O)[O-])cc3)n(Cc3ccccc3)c2c1", "assay": "microbial growth, broth dilution", "test system": "ATCC25922", "endpoint": "MIC", "result": "64 µg/mL"}
{"Structure (SMILES)": "Cc1ccc(-n2cc(COc3cc(C(C)C)ccc3C)nn2)cc1", "assay": "microbial growth, broth dilution", "test system": "ATCC25922", "endpoint": "IC50", "result": "289 µg/mL"}
{"Structure (SMILES)": "N=C(N)c1cccc(OCc2ccc(COc3cccc(C(=N)N)c3)cc2)c1", "assay": "microbial growth, broth dilution", "test system": "ATCC25922", "endpoint": "MIC", "result": "200 µg/mL"}
{"Structure (SMILES)": "O=C(N[C@H](CO)[C@H](O)c1ccc([N+](=O)[O-])cc1)C(Cl)Cl", "assay": "microbial growth", "test system": "ATCC35218", "endpoint": "MIC90", "result": "0.98 µg/mL"}
{"Structure (SMILES)": "N=C(N)c1ccc(OCCCCCCCCOc2ccc(C(=N)N)cc2)cc1", "assay": "microbial growth", "test system": "BW25113", "endpoint": "MIC", "result": "50 µg/mL"}
{"Structure (SMILES)": "Cc1ccc2nc(-c3ccco3)[nH]c2c1", "assay": "microbial growth, broth dilution", "test system": "ATCC25922", "endpoint": "MIC", "result": "128 µg/mL"}
{"Structure (SMILES)": "C#CCCCCCCCCCCCC(O)CC(O)CO (stereo not shown)", "assay": "microbial growth, broth dilution", "test system": "ATCC35218", "endpoint": "IC50", "result": "> 200 µg/mL"}
